Experimental data published in ChEMBL document CHEMBL2057102, “Aminothienopyridazine inhibitors of tau aggregation: evaluation of structure-activity relationship leads to selection of candidates with desirable in vivo properties” (Bioorg Med Chem, 2012).

Key:
[1] = AUC (0.5 to 16 hrs) in B6C3F1 mouse plasma at 5 mg/kg, ip; format: ADME, organism-based; set-up: time 0.5-16 hr, dose 5 mg/kg, route intraperitoneal
Procedure, shortened: (§1)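 Mice given 5 mg/kg i.p. (n = 3 per time point) and sacrificed at times from 0.5 to 16 h after dosing. Perfused brain hemispheres were homogenized in 10 mM ammonium acetate pH 5.7 (50% w/v). Plasma came from EDTA blood. Samples were extracted with acetonitrile and quantified by LC-MS/MS (MRM, positive ESI) against matrix standard curves by linear regression.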

[2] = tested on: Brain; experiment: Free AUC (0.5 to 16 hrs) in B6C3F1 mouse brain at 5 mg/kg, ip; format: ADME, organism-based; set-up: dose 5 mg/kg, route intraperitoneal; details: in vivo; procedure, shortened: as §1
[3] = tested on: Plasma; experiment: Free AUC (0.5 to 16 hrs) in B6C3F1 mouse plasma at 5 mg/kg, ip; format: ADME, organism-based; set-up: dose 5 mg/kg, route intraperitoneal; details: in vivo; procedure, shortened: as §1
[4] = tested on: Mus musculus; experiment: Toxicity in B6C3F1 mouse assessed as change in heart weight at 50 mg/kg, po administered in water qd for 1 month; format: organism-based; set-up: dose 50 mg/kg, route oral; details: in vivo
Procedure, shortened: (§2)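 Female B6C3F1 mice, 2 months old (n = 5 per group), dosed for 1 month via drinking water containing 3% PEG400 and 0.5% methylcellulose. Dose equivalent 50 mg/kg/day, assuming about 5 ml water per mouse per day. Vehicle controls were included and water intake was monitored. At the end, body weight was taken, then perfusion, organ weights (heart, liver, kidney, spleen, brain) and complete blood counts.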

[5] = tested on: Mus musculus; experiment: Toxicity in B6C3F1 mouse assessed as body weight loss at 50 mg/kg, po administered in water qd for 1 month relative to control; format: organism-based; set-up: dose 50 mg/kg, route oral; details: in vivo; procedure, shortened: as §2
[6] = Drug uptake in B6C3F1 mouse plasma at 5 mg/kg, ip after 1 hr; format: ADME, organism-based; set-up: dose 5 mg/kg, route intraperitoneal; details: B6C3F1, mouse, plasma
Procedure, shortened: (§3)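 Single i.p. dose of 5 mg/kg, sacrifice 1 h later. Perfused brain hemispheres were homogenized in 10 mM ammonium acetate pH 5.7 (50% w/v). EDTA plasma was taken. Brain homogenate or plasma was extracted with acetonitrile and analysed by LC-MS/MS (MRM) against matrix standard curves. Brain-to-plasma ratio was taken from total levels.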

[7] = tested on: Mus musculus; experiment: Toxicity in B6C3F1 mouse assessed as adverse effects at 50 mg/kg, po administered qd for 1 month; format: organism-based; set-up: dose 50 mg/kg, route oral; details: in vivo; procedure, shortened: as §2
[8] = tested on: Mus musculus; experiment: Ratio of drug level in brain to plasma in B6C3F1 mouse at 5 mg/kg, ip after 1 hr
[9] = tested on: Mus musculus; experiment: Toxicity in B6C3F1 mouse assessed as change in neutrophil count at 50 mg/kg, po administered in water qd for 1 month; format: organism-based; set-up: dose 50 mg/kg, route oral; details: in vivo; procedure, shortened: as §2
[10] = tested on: Mus musculus; experiment: Toxicity in B6C3F1 mouse assessed as adverse effects up to 100 mg/kg, po; format: organism-based; set-up: dose 100 mg/kg, route oral; details: in vivo
[11] = tested on: Mus musculus; experiment: Toxicity in B6C3F1 mouse assessed as change in liver weight at 50 mg/kg, po administered in water qd for 1 month; format: organism-based; set-up: dose 50 mg/kg, route oral; details: in vivo; procedure, shortened: as §2
[12] = Drug uptake in B6C3F1 mouse brain at 5 mg/kg, ip after 1 hr; format: ADME, organism-based; set-up: dose 5 mg/kg, route intraperitoneal; details: B6C3F1, mouse, brain, read-out: Drug uptake; procedure, shortened: as §3
[13] = tested on: Mus musculus; experiment: Toxicity in B6C3F1 mouse assessed as change in brain weight at 50 mg/kg, po administered in water qd for 1 month; format: organism-based; set-up: dose 50 mg/kg, route oral; details: in vivo; procedure, shortened: as §2
[14] = tested on: Mus musculus; experiment: Toxicity in B6C3F1 mouse assessed as change in WBC count at 50 mg/kg, po administered in water qd for 1 month; format: organism-based; set-up: dose 50 mg/kg, route oral; details: in vivo; procedure, shortened: as §2
[15] = tested on: Mus musculus; experiment: Toxicity in B6C3F1 mouse assessed as change in kidney weight at 50 mg/kg, po administered in water qd for 1 month; format: organism-based; set-up: dose 50 mg/kg, route oral; details: in vivo; procedure, shortened: as §2
[16] = Half life in B6C3F1 mouse plasma at 5 mg/kg, ip after 16 hrs; format: ADME, organism-based; set-up: dose 5 mg/kg, route intraperitoneal; procedure, shortened: as §1
[17] = Clearance in B6C3F1 mouse plasma at 5 mg/kg, ip after 16 hrs; format: ADME, organism-based; set-up: dose 5 mg/kg, route intraperitoneal; procedure, shortened: as §1
[18] = Inhibition of heparin-induced alexa red-labelled tau K18PL mutant aggregation after 6 hrs by thioflavin-T fluorescence assay; set-up: species or system Homo sapiens
Procedure, shortened: (§4)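 Heparin-induced fibrillization of tau K18 fragment (residues 244–369) carrying P301L, with tau at 20 μM in sodium acetate buffer. Fibril formation was read by thioflavin-T fluorescence. IC50 came from sigmoidal fitting of concentration-response data, each concentration in triplicate. Values are from a single fit, or the mean of 2 or more analyses where marked.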

[19] = species: Homo sapiens; experiment: Inhibition of heparin-induced tau K18PL mutant aggregation assessed as soluble tau fragment level at 50 uM after 5 days by SDS-PAGE analysis
Procedure, shortened: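 Secondary centrifugation assay. Heparin-induced K18 P301L tau fibrillization mixtures with compound at 50 μM were centrifuged. Soluble and insoluble fractions were analysed by SDS-PAGE to give the percentage of tau remaining soluble.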

[20] = tested on: Mus musculus; experiment: Toxicity in B6C3F1 mouse assessed as mild and transient lethargy at 100 mg/kg, po; format: organism-based; set-up: dose 100 mg/kg, route oral; details: in vivo
[21] = Ratio of drug level in brain to plasma in B6C3F1 mouse at 5 mg/kg, ip after 16 hrs; format: ADME, organism-based; set-up: dose 5 mg/kg, route intraperitoneal; details: read-out: BPR; procedure, shortened: as §1
[22] = tested on: Mus musculus; experiment: Toxicity in B6C3F1 mouse assessed as adverse event at 50 mg/kg, po administered in water qd for 1 month; format: organism-based; set-up: dose 50 mg/kg, route oral; details: in vivo; procedure, shortened: as §2
[23] = tested on: Brain; experiment: Fraction unbound in mouse brain homogenate at 1 uM after 5 hrs by equilibrium dialysis; format: ADME, tissue-based
Procedure, shortened: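 Rapid equilibrium dialysis. Compound at 1 μM in mouse plasma or brain homogenate, each diluted threefold with 100 mM sodium phosphate pH 7.4. Triplicate samples dialysed against the same buffer for 5 h at 37 °C with shaking. Both sides were matrix-matched, extracted with acetonitrile and run by LC-MS/MS. fu is buffer response over sample response; brain fu was corrected for tissue dilution.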

[24] = tested on: Mus musculus; experiment: Toxicity in B6C3F1 mouse assessed as change in RBC count at 50 mg/kg, po administered in water qd for 1 month; format: organism-based; set-up: dose 50 mg/kg, route oral; details: in vivo; procedure, shortened: as §2
[25] = Oral bioavailability in B6C3F1 mouse at 10 mg/kg at 1 hr; format: ADME, organism-based; details: in vivo
[26] = AUC (0.5 to 16 hrs) in B6C3F1 mouse brain at 5 mg/kg, ip; format: ADME, organism-based; set-up: time 0.5-16 hr, dose 5 mg/kg, route intraperitoneal; procedure, shortened: as §1
[27] = species: Homo sapiens; experiment: Inhibition of heparin-induced alexa red-labelled tau K18PL mutant aggregation after 6 hrs by thioflavin-T fluorescence assay relative to control; procedure, shortened: as §4
[28] = Ratio of unbound fraction in brain to plasma in B6C3F1 mouse at 5 mg/kg, ip after 16 hrs; format: ADME, organism-based; set-up: dose 5 mg/kg, route intraperitoneal; details: in vivo; procedure, shortened: as §1
[29] = tested on: Brain; experiment: Clearance in B6C3F1 mouse brain at 5 mg/kg, ip after 16 hrs; format: ADME, organism-based; set-up: dose 5 mg/kg, route intraperitoneal; details: in vivo; procedure, shortened: as §1
[30] = Plasma concentration in B6C3F1 mouse at 5 mg/kg, ip at 1 hr; format: ADME, organism-based; set-up: dose 5 mg/kg, route intraperitoneal; procedure, shortened: as §3
[31] = tested on: Mus musculus; experiment: Toxicity in B6C3F1 mouse assessed as change in lymphocyte count at 50 mg/kg, po administered in water qd for 1 month; format: organism-based; set-up: dose 50 mg/kg, route oral; details: in vivo; procedure, shortened: as §2
[32] = tested on: Plasma; experiment: Volume of distribution in B6C3F1 mouse plasma at 5 mg/kg, ip after 16 hrs; format: ADME, organism-based; set-up: dose 5 mg/kg, route intraperitoneal; details: in vivo; procedure, shortened: as §1
[33] = tested on: Mus musculus; experiment: Toxicity in B6C3F1 mouse assessed as change in spleen weight at 50 mg/kg, po administered in water qd for 1 month; format: organism-based; set-up: dose 50 mg/kg, route oral; details: in vivo; procedure, shortened: as §2
[34] = Plasma concentration in B6C3F1 mouse at 10 mg/kg, po at 1 hr; format: ADME, organism-based; set-up: dose 10 mg/kg, route oral
[35] = Drug uptake in B6C3F1 mouse brain at 50 mg/kg, po administered qd in drinking water for 3 days; format: ADME, organism-based; set-up: dose 50 mg/kg, route oral; details: read-out: Drug uptake
Procedure, shortened: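 Brain levels were measured after 3 days. Perfused brain hemispheres were homogenized in 10 mM ammonium acetate, pH 5.7 (50% w/v), extracted with acetonitrile, and analysed by LC-MS/MS (MRM) against brain-homogenate standard curves. Free level was calculated from the equilibrium-dialysis brain unbound fraction.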

## Nc1scc2c(C(=O)NC3CC3)nn(-c3ccc(F)cc3)c(=O)c12
[1]
  AUC(0-t): 2350 ng·h/mL
[2]
  fAUC: 195 ng·h/mL
[3]
  fAUC: 162 ng·h/mL
[4]
  Activity: Non-toxic
[5]
  Activity: Non-toxic
[6]
  concentration at 1 h: 610 ng/mL
[7]
  Activity: Non-toxic
[8]
  BPR: 1.09
[9]
  Activity: Non-toxic
[10]
  Activity: Non-toxic
[11]
  Activity: Non-toxic
[12]
  concentration at 1 h: 670 ng/g
[13]
  Activity: Non-toxic
[14]
  Activity: Non-toxic
[15]
  Activity: Non-toxic
[16]
  half-life: 132 min
[17]
  CL/F: 1.31 mL/min
[18]
  IC50: 2500 nM
[19]
  inhibition: 78%
[20]
  Activity: Toxic
[21]
  Kp at 16 h: 1.9
[22]
  Activity: Non-toxic
[23]
  Fu: 4.3%
[24]
  Activity: Non-toxic
[25]
  bioavailability: 60%
[26]
  AUC(0-t): 4510 ng·h/mL
[27]
  Imax: 88%
[28]
  BPR: 1.2
[29]
  CL: 50 mL/h
[30]
  concentration at 1 h: 610 ng/mL
[31]
  Activity: Non-toxic
[32]
  Vd: 246 mL
[33]
  Activity: Non-toxic
[34]
  concentration at 1 h: 832 ng/mL
[35]
  concentration at 72 h: 139 nM
